RAM network inh: inhibitors of the yeast RAM network, primary screen, dse1pr::URA3 reporter, 5-FOA selection; AID 868, 2007; inhibition, % at 50 µM; 190,000 compounds, 1.8% hits; S. cerevisiae dse1pr::URA3 reporter, 5-FOA growth OD615, 2 d; analog-sensitive cbk1-as2 kinase mutant strain;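 active = inhibition above a set limit, 3 SD over mean compound inhibition, cut at about 8.4% in these data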;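 also: 0% = DMSO-only wells with no growth and 100% = 10 µM 1-NA-PP1 full growth; inhibition rescues growth on 5-FOA so higher OD means more RAM inhibition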
WT yeast gro inh: growth inhibition of WT strain, primary screen, mitochondrial fusion inhibitor project, WT and mutant strains, chemical genetic | mitochondrial fusion phenotypic screen | inhibition, % at 10 µM | 190,000 compounds, 2.1% hits | AID 1362, 2008; in the data active = inhibition above about 58%; tested in S. cerevisiae
Yeast lifespan up: compounds extending yeast replicative lifespan, primary screen, S. cerevisiae, OD615 | S. cerevisiae growth with nicotinamide; deaD strain in restrictive glucose medium | 130,000 compounds, 0.68% hits | inhibition of the nicotinamide effect, % at 10 µM | AID 775, 2007;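 active = inhibition above a set limit, placed 3 SD over the median of all compounds, cut at about 26% in these data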;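 also: 0% = nicotinamide-treated wells and 100% = cells grown without nicotinamide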
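Test system: DeaD-strain S. cerevisiae / Buffer or medium: restrictive glucose medium / Also added: nicotinamide 1.5 mM / Doses: one concentration, 10 µM, DMSO 0.25% / Schedule: 48 h at 30 °C / Signal: OD615 measurement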
Yeast growth inh: growth inhibitors of yeast BB579 in restrictive medium, primary screen, yeast lifespan-shortening project, S. cerevisiae. 140,000 compounds, 0.51% hits. inhibition, % at 10 µM. OD615, 48 h;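 active = inhibition above a set limit, 3 SD over the mean compound inhibition, cut at about 44% in these data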
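System: Saccharomyces cerevisiae DeaD strain BB579, replicative lifespan model yeast | Buffer or medium: Restrictive glucose-based CSMM-D medium | Times: 4 h preincubation and 48 h exposure at 30 °C | Detection: OD615 turbidity measurement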
* = called active by the depositor. The list is not random: actives were taken first. Their share in the collection is about 4.3%.

Cc1ccc(NC(=S)Nc2cccc3cnccc23)c(C)c1 was read as RAM network inh 0.2 and WT yeast gro inh 68.7*.
For CCOc1ccc(S(=O)(=O)Nc2ccccc2C(=O)Nc2ccccc2N2CCOCC2)cc1 the results were RAM network inh 8.8*, WT yeast gro inh 32.5, Yeast lifespan up 18.3 and Yeast growth inh -66.5.
Cc1ccc(NC(=S)NNC(=O)c2ccc(N3CCOCC3)c([N+](=O)[O-])c2)cc1C was read as RAM network inh 1.4, WT yeast gro inh -18.8, Yeast lifespan up 3.5 and Yeast growth inh 2.1.
`CCC/C(O)=N\S(=O)(=O)c1ccc(N=NN(C)C)cc1` gave RAM network inh 1.2, WT yeast gro inh -12.9 and Yeast growth inh -14.2.
For COCCNC(=O)C(c1cccc(OC)c1)N(Cc1cccs1)C(=O)Cn1nnc2ccccc21 (centres undefined) the results were RAM network inh 8.6*, WT yeast gro inh -0.7, Yeast lifespan up -2.7 and Yeast growth inh -15.2.
Screening Cc1ccc(NC(=S)Nc2ccc(C(C)C)cc2)cc1S(=O)(=O)N1CCCCCC1 returned RAM network inh 1.8, WT yeast gro inh 65.8*, Yeast lifespan up -0.3 and Yeast growth inh -13.7.
`Cc1ccc(OC(=O)c2oc3ccc(F)cc3c2C)c(C)c1` gave RAM network inh 4.4, WT yeast gro inh -0.2, Yeast lifespan up -13.3 and Yeast growth inh -42.8.
`CC(O)C(NS(=O)(=O)c1ccc(Cl)cc1)C(=O)OCC(=O)c1c[nH]c2ccccc12` (centres undefined) gave RAM network inh -0.1 and WT yeast gro inh 9.5.
O=C(CSc1nnc(-c2cc3ccccc3cc2O)n1Cc1ccco1)c1ccc(F)cc1 was read as RAM network inh 8.4*, WT yeast gro inh 29.5, Yeast lifespan up 5.4 and Yeast growth inh -28.8.
O=S(=O)(c1ccccc1)N1CCC2(CC1)OCCO2 was read as RAM network inh 1.6 and WT yeast gro inh -11.9.
Screening CCCCNC(=O)/C=C/c1ccc(OC)c(Br)c1 returned RAM network inh 9.6*, WT yeast gro inh -6.9, Yeast lifespan up -8.0 and Yeast growth inh -15.8.
`C/C(=N\NC(=O)c1ccccc1O)C1C(=O)c2ccccc2C1=O` gave RAM network inh 2.6, WT yeast gro inh -16.7, Yeast lifespan up 97.9* and Yeast growth inh -49.0.
Screening CCCCCCCSc1nnc(-c2ccccc2N)c(=O)[nH]1 returned RAM network inh 1.9 and WT yeast gro inh 79.1*.
`C=CCn1c(=O)/c(=C2/Sc3cc(OC)ccc3N2C)s/c1=C1\C(=O)N(CC)C(=S)N1C` gave RAM network inh 10.5* and WT yeast gro inh 11.2.
CNc1oc(-c2ccc(Cl)cc2)nc1P(=O)(c1ccccc1)c1ccccc1 was read as RAM network inh 4.9, WT yeast gro inh 61.9*, Yeast lifespan up 3.4 and Yeast growth inh -17.4.
Cc1cc([N+](=O)[O-])nn1CC(=O)Nc1ccc(Cl)cn1 was read as RAM network inh 3.6 and WT yeast gro inh 9.5.
CC(C)CCNC(=O)CCCOc1cc(=O)n(C)c2ccccc12 was read as RAM network inh 1.5, WT yeast gro inh 96.5*, Yeast lifespan up -4.5 and Yeast growth inh -29.5.
For CCCc1nc(Nc2nc3ccccc3o2)nc(C)c1C(=O)OCC the results were RAM network inh 10.6*, WT yeast gro inh 0.0, Yeast lifespan up -3.5 and Yeast growth inh -57.5.
For CC(Nc1cccnc1)=C(C#N)C#N the results were RAM network inh 0.4 and WT yeast gro inh -6.0.
`CC(=O)c1cccc(NC(=S)NC(=O)c2ccc(Cl)cc2)c1` gave RAM network inh 3.7, WT yeast gro inh -0.5, Yeast lifespan up 4.2 and Yeast growth inh -14.8.
C=CCn1c(C)cc(C(=O)CSc2nnc(Cc3ccccc3)o2)c1C was read as RAM network inh 9.8*, WT yeast gro inh 11.2, Yeast lifespan up 0.3 and Yeast growth inh 33.9.
For COc1ccc2c(c1OC)C(=O)OC2Nc1ncccc1C (centres undefined) the results were RAM network inh -0.3, WT yeast gro inh -5.1, Yeast lifespan up 6.5 and Yeast growth inh -11.5.
For O=c1c2c3c(sc2nc2n1CCC2)CCC3 the results were RAM network inh 4.6, WT yeast gro inh 61.1*, Yeast lifespan up -17.9 and Yeast growth inh 15.3.
Screening COc1cc2c(cc1NC(=O)CN1C(=O)NC3(CCc4ccccc43)C1=O)oc1ccccc12 (centres undefined) returned RAM network inh 6.1, WT yeast gro inh 66.0*, Yeast lifespan up 1.9 and Yeast growth inh -70.2.

From PubChem BioAssay
